The values below come from ChEMBL document CHEMBL1145628, “New tetrazole-based selective anandamide uptake inhibitors” (Bioorg Med Chem Lett, 2008).

The target of assay [1] is T1, Fatty-acid amide hydrolase 1 (Rattus norvegicus, UniProt P97612).
T1 sequence (P97612 whole entry): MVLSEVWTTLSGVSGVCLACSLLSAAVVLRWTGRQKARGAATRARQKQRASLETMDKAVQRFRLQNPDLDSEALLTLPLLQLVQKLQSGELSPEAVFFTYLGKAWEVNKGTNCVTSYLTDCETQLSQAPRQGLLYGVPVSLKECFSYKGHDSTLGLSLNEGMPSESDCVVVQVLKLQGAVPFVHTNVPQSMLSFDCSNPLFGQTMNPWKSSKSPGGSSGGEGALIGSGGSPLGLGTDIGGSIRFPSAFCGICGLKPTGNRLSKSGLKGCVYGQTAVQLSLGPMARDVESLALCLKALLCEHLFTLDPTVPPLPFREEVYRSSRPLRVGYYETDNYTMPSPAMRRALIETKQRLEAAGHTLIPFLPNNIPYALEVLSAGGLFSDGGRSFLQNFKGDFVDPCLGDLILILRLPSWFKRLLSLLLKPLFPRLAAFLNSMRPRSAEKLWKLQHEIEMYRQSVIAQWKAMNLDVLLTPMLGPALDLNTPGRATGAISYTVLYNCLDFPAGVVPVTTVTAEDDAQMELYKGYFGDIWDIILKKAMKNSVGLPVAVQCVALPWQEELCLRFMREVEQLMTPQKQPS
As to the kind of experiment: Inhibition of rat brain FAAH mediated [14C]anandamide hydrolysis. The procedure, abridged:
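Hydrolysis of [14C]anandamide was measured with rat brain membranes as the enzyme source; means of n = 4.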

The next assay deals with RBL-2H3. As to the kind of experiment: Inhibition of [14C]anandamide uptake in rat RBL-2H3. Type of assay: functional, cell-based. The method in brief:
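Uptake of [14C]anandamide was measured in intact RBL-2H3 cells; means of n = 4.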

The nature of assay [2]: Inhibition of human MAGL mediated [14C]2-AG hydrolysis in COS cell. Format: cell-based. The procedure, abridged:
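Enzyme source was cytosolic fractions of COS cells (MAGL-expressing), with hydrolysis of [14C]2-AG as the read-out; means of 4 determinations.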

Assay [3] concerns the target T2, Diacylglycerol lipase-alpha (Homo sapiens, UniProt Q9Y4D2).
T2 sequence (Q9Y4D2 whole entry): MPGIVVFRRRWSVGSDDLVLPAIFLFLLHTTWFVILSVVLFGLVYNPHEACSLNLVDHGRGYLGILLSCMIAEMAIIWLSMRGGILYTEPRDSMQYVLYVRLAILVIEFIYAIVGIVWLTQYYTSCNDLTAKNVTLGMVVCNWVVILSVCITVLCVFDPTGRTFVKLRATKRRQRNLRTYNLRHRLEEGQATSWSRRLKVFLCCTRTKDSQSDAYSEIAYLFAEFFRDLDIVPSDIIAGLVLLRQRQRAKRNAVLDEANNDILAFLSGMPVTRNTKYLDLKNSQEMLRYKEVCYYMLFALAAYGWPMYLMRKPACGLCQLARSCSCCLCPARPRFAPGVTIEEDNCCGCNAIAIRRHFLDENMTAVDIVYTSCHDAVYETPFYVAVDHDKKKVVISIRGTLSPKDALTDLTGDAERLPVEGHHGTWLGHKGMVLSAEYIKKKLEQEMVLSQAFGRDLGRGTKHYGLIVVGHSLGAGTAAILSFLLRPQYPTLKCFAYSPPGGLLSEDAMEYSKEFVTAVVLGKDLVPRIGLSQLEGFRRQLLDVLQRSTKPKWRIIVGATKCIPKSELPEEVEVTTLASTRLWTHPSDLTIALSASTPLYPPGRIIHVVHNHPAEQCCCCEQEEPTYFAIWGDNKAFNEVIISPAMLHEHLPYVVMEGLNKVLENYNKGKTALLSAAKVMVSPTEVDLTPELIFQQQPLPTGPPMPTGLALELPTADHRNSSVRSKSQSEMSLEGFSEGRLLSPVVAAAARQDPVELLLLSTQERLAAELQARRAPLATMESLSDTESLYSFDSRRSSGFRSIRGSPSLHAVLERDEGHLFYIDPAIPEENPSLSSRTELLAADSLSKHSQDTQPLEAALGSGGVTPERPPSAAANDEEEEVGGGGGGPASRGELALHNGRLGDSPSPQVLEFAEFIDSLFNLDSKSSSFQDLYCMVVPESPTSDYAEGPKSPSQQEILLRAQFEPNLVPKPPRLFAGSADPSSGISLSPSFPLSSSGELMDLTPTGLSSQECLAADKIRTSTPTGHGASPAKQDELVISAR
As to the kind of experiment: Inhibition of human DAGLalpha mediated sn-1-[14C]oleoyl-2-arachidonoyl-glycerol hydrolysis to 2-AG in COS cell. The procedure, abridged:
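Substrate: sn-1-[14C]oleoyl-2-arachidonoyl-glycerol. Conversion into 2-AG and [14C]oleic acid was followed using membranes of COS cells overexpressing human recombinant DAGLα; n = 4 means.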

The next assay deals with Cannabinoid receptor 1 (Homo sapiens, UniProt P21554). As to the kind of experiment: Binding affinity to human CB1 receptor expressed in COS cells. Format: cell-based. The procedure, abridged:
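Tested at CB1 receptors in transfected COS cells; means of 4 separate determinations.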

Another assay has as its target Cannabinoid receptor 2 (Homo sapiens, UniProt P34972). Put plainly: Binding affinity to human CB2 receptor expressed in COS cells. Format: cell-based. The method in brief: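 Human CB2 receptor expressed by transfection in COS cells. Each value is the mean of 4 separate determinations.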
Assay [4] deals with Transient receptor potential cation channel subfamily A member 1 (Rattus norvegicus, UniProt Q6RI86). Put plainly: Agonist activity at rat TRPA1 channel expressed in human HEK293 cells assessed as elevation in intracellular calcium flux. Type of assay: functional, cell-based. The method in brief: (§1)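 Stably rat TRPA1-transfected HEK-293 cells, grown 3 days, were loaded with 4 µM Fluo4-AM plus 0.02% Pluronic for 1 h at room temperature. They were washed and resuspended in Tyrode's buffer pH 7.4, and [Ca2+]i was read under stirring (ex 488/em 516 nm) before and after compound addition. EC50 is the half-maximal [Ca2+]i rise. Efficacy (100 µM compound) is expressed relative to 100 µM mustard oil; n = 4 means.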

Assay [5] concerns the target Transient receptor potential cation channel subfamily A member 1 (Rattus norvegicus) (UniProt Q6RI86). Put plainly: Agonist activity at rat TRPA1 channel expressed in human HEK293 cells assessed as elevation in intracellular calcium flux at 100 uM relative to mustard oil. Format: functional, cell-based. The method in brief:
as §1
For orientation: A change in cytosolic calcium serves as a functional read-out for many receptors and channels.

For assay [6], the target named is T3, Transient receptor potential cation channel subfamily V member 1 (Homo sapiens, UniProt Q8NER1). As to the kind of experiment: Agonist activity at human TRPV1 channel expressed in human HEK293 cells assessed as elevation in intracellular calcium flux. Type of assay: functional, cell-based. The procedure, abridged:
(§2)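 HEK-293 cells overexpressing TRPV1 were used, with intracellular Ca2+ elevation as the read-out. The single-point value is the effect of 10 µM compound as percent of the Ca2+ response to 4 µM ionomycin. Data are means of 4 separate determinations.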

In assay [7] the target is T3, Transient receptor potential cation channel subfamily V member 1. As to the kind of experiment: Agonist activity at human TRPV1 channel expressed in human HEK293 cells assessed as elevation in intracellular calcium flux at 10 uM relative to ionomycin. Type of assay: functional, cell-based. The procedure, abridged: as §2

Cannabinoid receptor 1, sequence (P21554 whole entry): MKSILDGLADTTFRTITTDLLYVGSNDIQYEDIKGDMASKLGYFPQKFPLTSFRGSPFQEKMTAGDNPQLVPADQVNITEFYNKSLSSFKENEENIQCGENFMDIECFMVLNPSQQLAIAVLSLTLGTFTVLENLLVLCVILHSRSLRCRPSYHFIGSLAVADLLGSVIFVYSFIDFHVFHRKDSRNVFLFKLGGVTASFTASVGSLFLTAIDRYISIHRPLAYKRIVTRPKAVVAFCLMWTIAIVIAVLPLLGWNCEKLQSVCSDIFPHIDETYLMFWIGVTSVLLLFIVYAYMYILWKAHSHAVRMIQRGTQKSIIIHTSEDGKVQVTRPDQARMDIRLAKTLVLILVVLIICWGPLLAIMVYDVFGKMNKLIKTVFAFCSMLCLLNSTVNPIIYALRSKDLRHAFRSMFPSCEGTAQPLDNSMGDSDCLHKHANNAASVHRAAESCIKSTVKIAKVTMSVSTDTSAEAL
Cannabinoid receptor 2, sequence (P34972 whole entry): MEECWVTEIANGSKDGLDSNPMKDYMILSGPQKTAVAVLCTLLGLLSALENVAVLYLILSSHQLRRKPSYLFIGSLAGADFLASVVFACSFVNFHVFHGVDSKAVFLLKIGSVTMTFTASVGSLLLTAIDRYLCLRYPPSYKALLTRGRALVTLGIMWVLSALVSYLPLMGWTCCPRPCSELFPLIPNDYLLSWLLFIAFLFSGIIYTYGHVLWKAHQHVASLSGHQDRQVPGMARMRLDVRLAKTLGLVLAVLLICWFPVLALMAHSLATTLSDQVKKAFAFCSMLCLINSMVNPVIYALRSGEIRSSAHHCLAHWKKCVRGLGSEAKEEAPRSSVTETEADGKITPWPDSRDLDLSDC
Transient receptor potential cation channel subfamily A member 1, sequence (Q6RI86 whole entry): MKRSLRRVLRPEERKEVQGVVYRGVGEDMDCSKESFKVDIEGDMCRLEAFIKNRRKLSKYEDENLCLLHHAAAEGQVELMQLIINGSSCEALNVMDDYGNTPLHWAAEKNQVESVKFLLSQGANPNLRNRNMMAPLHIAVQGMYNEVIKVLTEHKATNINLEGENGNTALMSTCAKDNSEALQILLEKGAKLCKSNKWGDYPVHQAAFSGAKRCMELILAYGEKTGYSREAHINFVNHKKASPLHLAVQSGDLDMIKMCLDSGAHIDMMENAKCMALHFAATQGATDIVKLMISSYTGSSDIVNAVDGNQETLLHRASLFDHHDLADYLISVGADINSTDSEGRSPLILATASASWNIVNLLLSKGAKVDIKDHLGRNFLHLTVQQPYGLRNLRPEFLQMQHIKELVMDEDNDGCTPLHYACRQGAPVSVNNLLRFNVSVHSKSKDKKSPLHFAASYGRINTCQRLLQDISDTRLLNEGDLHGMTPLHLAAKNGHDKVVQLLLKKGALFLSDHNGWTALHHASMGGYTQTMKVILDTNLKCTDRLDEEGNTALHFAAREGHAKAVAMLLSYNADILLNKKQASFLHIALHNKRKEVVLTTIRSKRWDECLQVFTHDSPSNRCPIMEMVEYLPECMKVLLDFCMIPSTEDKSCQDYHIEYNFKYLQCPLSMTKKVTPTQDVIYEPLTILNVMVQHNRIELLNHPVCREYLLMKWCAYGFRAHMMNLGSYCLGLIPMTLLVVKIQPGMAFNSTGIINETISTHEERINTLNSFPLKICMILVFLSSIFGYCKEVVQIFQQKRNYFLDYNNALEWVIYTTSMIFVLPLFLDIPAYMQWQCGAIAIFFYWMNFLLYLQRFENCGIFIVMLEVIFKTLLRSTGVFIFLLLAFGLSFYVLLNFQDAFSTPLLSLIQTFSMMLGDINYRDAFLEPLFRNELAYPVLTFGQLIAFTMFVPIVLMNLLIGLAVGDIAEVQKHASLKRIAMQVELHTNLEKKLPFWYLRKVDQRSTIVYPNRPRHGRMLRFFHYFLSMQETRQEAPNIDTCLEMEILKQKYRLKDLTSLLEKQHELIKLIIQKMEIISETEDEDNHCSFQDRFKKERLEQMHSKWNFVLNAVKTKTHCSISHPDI
Transient receptor potential cation channel subfamily A member 1 (Rattus norvegicus), sequence (Q6RI86 whole entry): as above
T3 sequence (Q8NER1 whole entry): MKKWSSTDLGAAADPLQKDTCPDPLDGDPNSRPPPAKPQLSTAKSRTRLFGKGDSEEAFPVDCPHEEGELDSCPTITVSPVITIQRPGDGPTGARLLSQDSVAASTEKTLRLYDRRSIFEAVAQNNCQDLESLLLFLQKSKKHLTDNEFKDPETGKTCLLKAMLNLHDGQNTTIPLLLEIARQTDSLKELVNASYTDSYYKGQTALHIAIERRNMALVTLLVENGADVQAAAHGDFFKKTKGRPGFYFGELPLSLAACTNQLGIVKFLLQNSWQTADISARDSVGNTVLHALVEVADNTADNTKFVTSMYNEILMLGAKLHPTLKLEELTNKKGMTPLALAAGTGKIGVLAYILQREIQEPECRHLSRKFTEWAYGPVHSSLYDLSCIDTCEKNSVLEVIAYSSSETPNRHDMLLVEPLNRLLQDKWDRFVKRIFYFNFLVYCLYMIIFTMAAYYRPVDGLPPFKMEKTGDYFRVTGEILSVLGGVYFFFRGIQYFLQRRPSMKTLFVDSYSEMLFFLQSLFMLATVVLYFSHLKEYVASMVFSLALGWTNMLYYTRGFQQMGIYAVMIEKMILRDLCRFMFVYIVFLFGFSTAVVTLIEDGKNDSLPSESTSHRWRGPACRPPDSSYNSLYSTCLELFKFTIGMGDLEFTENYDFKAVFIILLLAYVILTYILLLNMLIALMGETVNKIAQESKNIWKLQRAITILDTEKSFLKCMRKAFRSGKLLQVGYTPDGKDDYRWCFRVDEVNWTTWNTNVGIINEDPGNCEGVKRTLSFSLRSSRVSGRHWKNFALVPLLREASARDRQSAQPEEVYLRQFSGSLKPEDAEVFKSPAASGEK

In the case of `N#CCn1nnnc1Cc1ccc(-c2ccccc2)cc1`, the IC50 was above 50 µM in [1], 24.8 µM in the assay with RBL-2H3, above 10 µM in assay [2] and above 10 µM in assay [3]. Moreover, the Ki at Cannabinoid receptor 1 and on Cannabinoid receptor 2 was above 10 µM in each case. In addition, the EC50 in assay [4] was 26.3 µM; in assay [6], above 100 µM. The Efficacy in assay [5] is 83.2%; in assay [7], 5.4%.

On to `CC(=O)Cn1nnnc1CNC(=O)c1ccc(-c2ccccc2)cc1`, for which the IC50 in [1] is above 50 µM; in the assay with RBL-2H3, 12.5 µM; in assay [2] it was above 10 µM; in [3] it was above 10 µM. The Ki at Cannabinoid receptor 1 and on Cannabinoid receptor 2 was above 10 µM throughout. Also, the half-maximal effective concentration (EC50) in assay [4] and in assay [6] was above 100 µM in each case. In addition, the Efficacy in [5] amounted to 0%; in [7] it was 7.7%.

Regarding `CC(C)Cn1nnnc1CNC(=O)c1ccc(-c2ccccc2)cc1`, the half-maximal inhibitory concentration (IC50) in assay [1] was above 50 µM; with RBL-2H3, above 25 µM; in [2], above 10 µM; in [3], above 10 µM. Moreover, the Ki at Cannabinoid receptor 1 and on Cannabinoid receptor 2 was above 10 µM in each case. Also, the EC50 in assay [4] was above 100 µM; in assay [6], 15 µM. The figures for the Efficacy in assay [5] and in [7] were 26.1% and 9.1%, respectively.

Take `CN(C)C(=O)Cn1nnc(CNC(=O)c2ccc(-c3ccccc3)cc2)n1`: the IC50 in [1] is above 50 µM; in the assay on RBL-2H3, 2.3 µM; in [2], above 10 µM; in [3], above 10 µM. In addition, the Ki at Cannabinoid receptor 1 and on Cannabinoid receptor 2 was above 10 µM in each case. The EC50 in assay [4] and in assay [6] was above 100 µM throughout. Besides, the results for the Efficacy in [5] and in assay [7] were 0% and 1.2%, respectively.

Take `N#CCn1nnnc1CNC(=O)c1ccc(-c2ccccc2)cc1`: the IC50 in assay [1] is above 50 µM; in the assay with RBL-2H3, above 25 µM; in assay [2], above 10 µM; in [3], above 10 µM. Moreover, the Ki on Cannabinoid receptor 1 and at Cannabinoid receptor 2 was above 10 µM each time. Further, the EC50 in [4] and in [6] was above 100 µM throughout. Moreover, the figures for the Efficacy in [5] and in assay [7] were 0% and 6.3%, respectively.

With `COC(=O)Cn1nnc(CNC(=O)c2ccc(-c3ccccc3)cc2)n1`, the IC50 in assay [1] was above 50 µM; in the assay on RBL-2H3, above 25 µM; in assay [2], above 10 µM; in [3] it was above 10 µM. Moreover, the Ki at Cannabinoid receptor 1 and at Cannabinoid receptor 2 was above 10 µM each time. For the same compound, the EC50 in assay [4] and in assay [6] was above 100 µM in each case. Moreover, the Efficacy was 0% in assay [5] and 2.2% in assay [7].

A word on the IC50: it is the concentration that gives 50% inhibition. A higher IC50 goes with weaker potency. As a reminder, the Ki is a measure of affinity in units of concentration, obtained from inhibition or displacement. Read a low Ki as higher affinity. A word on the EC50: it is the midpoint of the concentration-response curve.
